Fewer inactive variants are shown than the library holds.
B1: tRNA (parent)
chain: GUUCCGUUGGCGUAAUGGUAACGCGUCUCCCUCCUAAGGAGAAGACUGCGGGUUCGAGUCCCGUACGGAACG

Variants of: B1
Test: yeast fitness relative to wild type (ratio to wild type); higher = fitter; tRNA-Arg(CCU), competitive growth, 37 C, YPD
How it was run: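 The tRNA-Arg(CCU) gene variants were made by chemical synthesis with a 3% per-site mutation rate at 69 sites and inserted at the native genomic locus of Saccharomyces cerevisiae. After pooling, the strains were competed in YPD at 37°C for 24 hours in six parallel replicates. Gene amplicons from the start population and each end population were read by 100-nucleotide paired-end sequencing, and Darwinian fitness relative to wild type was taken from genotype frequency changes. Genotypes needed ≥ 100 starting reads, and estimates < 0.5 were set to 0.5.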

| Variant | yeast fitness |
| --- | --- |
| G23C C30A C46A | ≤ 0.5 |
| C49A C62U A65G | ≤ 0.5 |
| G6C A42G | 0.815 |
| A37G A45C C46A | 0.579 |
| U35A U47C | 0.589 |
| U8C G25A C29G C31A C62U | ≤ 0.5 |
| C4G C30A C62A | ≤ 0.5 |
| G38C U54G C60A | 0.589 |
| A20U C34A G67A | ≤ 0.5 |
| C5G C11U G48C C49A A57C | ≤ 0.5 |
| U3A U13A G23C A36C A70C | 0.596 |
| U3C C24G | 0.642 |
| A20G C29G A40G C49G | ≤ 0.5 |
| U7A C24U | 0.669 |
| G17C G18C A69U | ≤ 0.5 |
| A20C A36G U47C | 0.658 |
| G9A G17C A20U U54A C61U | ≤ 0.5 |
| C22A A43C G63C G67A | ≤ 0.5 |
| C11G C46U G51A | 0.649 |
| C11G G12A A21G G58A C62G | 0.532 |
| G9U C11A A14G C24U G41C C55G | ≤ 0.5 |
| C4A U32C G58C | 0.588 |
| A21C C46A | 0.995 |
| U2A C5G C66U | 0.657 |

| Variant | yeast fitness |
| --- | --- |
| A21G A42C C61U | 0.659 |
| C4G A14C A42G | ≤ 0.5 |
| G23A A40U | 0.842 |
| U3C C34A G44A U54A | ≤ 0.5 |
| C49A U53A U59C C61A | ≤ 0.5 |
| U8A G38A G48C G67A | 0.69 |
| C5G G25A U59G | 0.631 |
| U7G C29U A36U | ≤ 0.5 |
| U13C C30U C33U | 0.537 |
| C30U G67C | 0.864 |
| U16C C49U A69U | 0.555 |
| C22A U28G C31G A42U G58C | ≤ 0.5 |
| C46A C66A | 0.688 |
| G18A U19A G51C U64C | ≤ 0.5 |
| A14U C24G G41A G44A C61U | ≤ 0.5 |
| C4A C34G G68A | ≤ 0.5 |
| A21G U26G G51C | ≤ 0.5 |
| A40C A65U | 0.817 |
| C30A A40G C66A | ≤ 0.5 |
| G18C G51A | 0.518 |
| A14C C27G A70U | 0.54 |
| C24G A42C A70U | 0.616 |
| C31G G50C | 0.738 |
| U28G C34G A36G G44C C61G | ≤ 0.5 |

| Variant | yeast fitness |
| --- | --- |
| G25C G41C C46U A65U | 0.551 |
| C33A A45U A70C | 0.512 |
| U3A C29G A40U G41C A42C | ≤ 0.5 |
| A14U A40U A42U G51A | 0.62 |
| G10C G41A G50C | ≤ 0.5 |
| C4G U19C C62U | 0.799 |
| A14G G18C A21U C29G C66U | ≤ 0.5 |
| G17A U47A | 0.823 |
| C11G G18C | 0.611 |
| U7C C62G A69U | 0.565 |
| U47A G48C | 0.82 |
| C24U C27U A43C | 1.04 |
| C24U A65U A69C | 0.564 |
| A37G G63A | 0.62 |
| U16G A45U G50A C66U | ≤ 0.5 |
| G10A A20C G38A G41A A65C | ≤ 0.5 |
| G10A A14U A20G U26G C31G C34G A42U A43C G50C G63A | ≤ 0.5 |
| C11U A43U G63C | 0.558 |
| C22G C49U G56A | 0.797 |
| A21U C62A | 0.613 |
| U32C A42U C62G | 0.578 |
| C31A C62A A70C | 0.548 |
| G6A A43U U53C A57C A65U | ≤ 0.5 |
| C4G G9A U28C G39A | ≤ 0.5 |

| Variant | yeast fitness |
| --- | --- |
| U7A C11U A36U C62U C66U | ≤ 0.5 |
| U3C C30G A43C G67C | ≤ 0.5 |
| C33U C34A A36G A42U C49U | 0.571 |
| G6A A14U G48A | 0.547 |
| G23A G41C | 0.803 |
| C11A U59C | 0.527 |
| A36G G63A | 0.944 |
| C11U G52C C61G | ≤ 0.5 |
| U3G A42U | 0.758 |
| U16C A20C A21U C27G A42U | ≤ 0.5 |
| C27G U28A C30G C31U A40G G67A | ≤ 0.5 |
| G25A G50A | 0.997 |
| U13C C60A | 0.685 |
| G39C U53G | 0.578 |
| A36U A42U C49U | 0.576 |
| A21G C33G G67A | ≤ 0.5 |
| A14U G52C C66U | ≤ 0.5 |
| C5G C22A C33G | 0.61 |
| U16G G48A G68A | 1.09 |
| C11G G12C U16G A21G C33G | ≤ 0.5 |
| C27A A43C U47C | 0.594 |
| C34A G44C G68A | ≤ 0.5 |
| C4A G63A | 0.938 |
| U26G C27G U47A C62U | ≤ 0.5 |

| Variant | yeast fitness |
| --- | --- |
| A36C A37C U53G A70C | 0.582 |
| C22G C29G A69U | 0.626 |
| C4U C5G U16C C24G A42C | 0.504 |
| U3G G18A G41A A45U | ≤ 0.5 |
| U7G G10C C22G | ≤ 0.5 |
| C30A C31U A45C C55G | 0.522 |
| A15U A40G A65U | 0.516 |
| G17U A69C A70G | 0.643 |
| A20C C24U A42C C55G | ≤ 0.5 |
| C24G G25A C34A C46G | ≤ 0.5 |
| U13A G23C U32G C49U A69U | ≤ 0.5 |
| U8C U16G G41C | ≤ 0.5 |
| C11U G41C G68A A69C | ≤ 0.5 |
| C5G U7G A15G | ≤ 0.5 |
| A15G G17C C33A C46A G52A | ≤ 0.5 |
| C4A G67U A69G | 0.751 |
| C11A A21C C34A A57U C61A | 0.539 |
| C4U C27U C33A A45C U54A | ≤ 0.5 |
| C11A A36G C62U | 0.539 |
| G12A A42C C49A C61U | ≤ 0.5 |
| G10C A14U G25A C27U U53C C61U A70G | ≤ 0.5 |
| A15C G23C G41A | ≤ 0.5 |
| C4U C61G C62A | ≤ 0.5 |
| U26C A40C A43G G44A | ≤ 0.5 |

| Variant | yeast fitness |
| --- | --- |
| C11G A21G C31G A42G | ≤ 0.5 |
| C33G A43C | 0.666 |
| A15U C31A C62U | 0.573 |
| G12A G23C C61G | ≤ 0.5 |
| U8A A43U A70G | 0.532 |
| C29G G50C C55U | ≤ 0.5 |
| G23C A42U A43G | ≤ 0.5 |
| C4A A40U G52C C60G A69C | 0.55 |
| C5U C22A G25A | 0.781 |
| C66U A69U | 0.831 |
| G18C G23A G25C A37G A43C A65C | ≤ 0.5 |
| A45G G58C | 0.958 |
| C34G A42G G44C C66A | ≤ 0.5 |
| C34U C55G G63A | ≤ 0.5 |
| U19A A65C C66G A70G | ≤ 0.5 |
| G52A A57C A70G | 0.524 |
| C34G A42G C49A | ≤ 0.5 |
| G17A C31G G38C G63C | ≤ 0.5 |
| C60U G67U | 0.678 |
| U13G A42U G44A C49A | 0.602 |
| C33A C34G A57U | ≤ 0.5 |
| A20U U35C A36G | 0.592 |
| U7C A21U C22A C49U G50C A69U | ≤ 0.5 |
| U3C A20G U59A | 0.684 |

| Variant | yeast fitness |
| --- | --- |
| U16A U32C A37U C49G | 0.516 |
| A20G C34A U47A C61G | ≤ 0.5 |
| G6A C30U C33U C46U | ≤ 0.5 |
| G6A A70G | 0.928 |
| U16A G39A C46G | 0.695 |
| A40C C62U U64C | 0.534 |
| C4A U7A A14G G17C A36G C61U | ≤ 0.5 |
| U53G A57U | 0.626 |
| G12C U35C | 0.691 |
| C11A G17A C62U C66U | ≤ 0.5 |
| G6A C61U A69U | 0.632 |
| A45U C61G | 0.569 |
| A15G U28G A42U G48A | ≤ 0.5 |
| U8A U19C A21C G39C | ≤ 0.5 |
| A14U U26C A42U C60G | ≤ 0.5 |
| G52A C62U G63A | ≤ 0.5 |
| C49G G50A U59G | ≤ 0.5 |
| U3C A43U U53A | ≤ 0.5 |
| U3C C30A C61U | 0.678 |
| A20C C29U A37G A69U | 0.526 |
| C24G A36G A70G | ≤ 0.5 |
| G18C U53C A57C | ≤ 0.5 |
| G23A U64G | 0.717 |
